Assay results taken from ChEMBL document CHEMBL1149671, “Enantiopure five-membered cyclicdiamine derivatives as potent and selective inhibitors of factor Xa. Improving in vitro metabolic stability via core modifications” (Bioorg Med Chem Lett, 2007).

Key:
Trypsin = Trypsin (Homo sapiens, UniProt P07477+P07478+P35030); assay: Inhibition of human trypsin; assay type: protein assay
[1] = Cytotoxicity against HEK cells; assay type: cell-based; conditions: Homo sapiens, HEK293
[2] = Permeability across Caco-2 cells; assay type: ADME, cell-based; conditions: human, read-out: permeability
Prothrombin = Prothrombin (Homo sapiens, UniProt P00734); assay: Inhibition of human thrombin
Coagulation factor X [3] = molecular target: T1, Coagulation factor X (Homo sapiens, UniProt P00742); assay: Inhibition of human factor 10a in presence of tripeptide substrate at 37 degC
T1 sequence (P00742 41-179 limits assumed): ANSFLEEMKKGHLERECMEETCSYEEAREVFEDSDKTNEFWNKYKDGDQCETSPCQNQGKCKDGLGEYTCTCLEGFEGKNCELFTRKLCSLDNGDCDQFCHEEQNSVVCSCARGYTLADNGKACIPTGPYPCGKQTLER
T1 sequence (P00742 235-488 limits assumed): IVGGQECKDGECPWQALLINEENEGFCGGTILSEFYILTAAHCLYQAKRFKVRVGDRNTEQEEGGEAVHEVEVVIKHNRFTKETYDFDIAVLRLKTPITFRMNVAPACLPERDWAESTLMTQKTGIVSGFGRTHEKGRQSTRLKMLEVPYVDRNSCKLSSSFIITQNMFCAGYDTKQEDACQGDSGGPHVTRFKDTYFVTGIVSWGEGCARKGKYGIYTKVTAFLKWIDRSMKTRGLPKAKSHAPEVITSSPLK

Coagulation factor VII = molecular target: T2, Coagulation factor VII (Homo sapiens, UniProt P08709); assay: Inhibition of human factor 7a
T2 sequence (P08709 whole entry): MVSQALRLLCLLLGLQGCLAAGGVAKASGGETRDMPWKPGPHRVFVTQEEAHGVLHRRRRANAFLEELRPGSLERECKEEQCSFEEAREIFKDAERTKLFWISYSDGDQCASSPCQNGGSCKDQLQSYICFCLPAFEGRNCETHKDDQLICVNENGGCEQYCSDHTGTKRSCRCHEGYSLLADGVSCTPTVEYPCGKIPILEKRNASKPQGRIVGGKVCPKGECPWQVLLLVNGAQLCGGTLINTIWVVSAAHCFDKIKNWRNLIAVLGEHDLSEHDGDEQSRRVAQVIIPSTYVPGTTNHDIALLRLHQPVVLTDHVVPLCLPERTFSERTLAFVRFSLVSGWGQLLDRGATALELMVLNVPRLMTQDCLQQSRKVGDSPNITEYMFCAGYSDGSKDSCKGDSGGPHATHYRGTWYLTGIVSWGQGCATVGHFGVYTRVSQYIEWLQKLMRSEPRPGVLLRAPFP

Coagulation factor X [4] = molecular target: T1, Coagulation factor X; assay: Inhibition of human factor 10a in presence of saturating prothrombin at 37 degC
How it was run: (§1)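 Purified human factor Xa. […] Prothrombinase-type inhibition measured with prothrombin as substrate at 25 °C, and with saturating prothrombin at 37 °C. Values are averages of at least 2 determinations.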

Coagulation factor X [5] = molecular target: T1, Coagulation factor X; assay: Inhibition of human factor 10a in presence of prothrombin at 25 degC; how it was run: as §1
[6] = molecular target: Tissue-type plasminogen activator (Homo sapiens, UniProt P00750); assay: Inhibition of human tissue plasminogen activator
Sequence of Tissue-type plasminogen activator (P00750 whole entry): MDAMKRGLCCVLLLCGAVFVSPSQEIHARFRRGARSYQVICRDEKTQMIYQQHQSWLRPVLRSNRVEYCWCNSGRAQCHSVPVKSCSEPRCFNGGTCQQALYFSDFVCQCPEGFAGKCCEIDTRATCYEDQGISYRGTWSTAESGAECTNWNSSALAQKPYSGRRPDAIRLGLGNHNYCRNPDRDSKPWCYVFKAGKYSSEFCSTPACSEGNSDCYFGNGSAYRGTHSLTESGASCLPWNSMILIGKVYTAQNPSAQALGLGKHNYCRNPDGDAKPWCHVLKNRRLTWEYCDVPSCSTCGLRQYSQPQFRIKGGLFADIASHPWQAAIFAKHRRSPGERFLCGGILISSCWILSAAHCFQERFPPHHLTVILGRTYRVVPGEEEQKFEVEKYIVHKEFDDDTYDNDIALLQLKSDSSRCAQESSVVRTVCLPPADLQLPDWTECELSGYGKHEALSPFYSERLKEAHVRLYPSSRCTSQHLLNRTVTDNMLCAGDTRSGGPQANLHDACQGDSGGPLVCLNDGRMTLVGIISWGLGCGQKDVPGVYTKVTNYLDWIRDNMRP

[7] = Half life in dog at 0.5 mg/kg, iv; assay type: ADME, organism-based, Canis lupus familiaris; set-up: dose 0.5 mg/kg, route intravenous; conditions: in vivo
How it was run: (§2)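 Dogs. Intravenous dose 0.5 mg/kg, used for clearance (L/kg/h), steady-state volume of distribution (L/kg) and iv half-life.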

Coagulation factor XI = Coagulation factor XI (Homo sapiens, UniProt P03951); assay: Inhibition of human factor 11a
Sequence of Coagulation factor XI (P03951 19-387 limits assumed): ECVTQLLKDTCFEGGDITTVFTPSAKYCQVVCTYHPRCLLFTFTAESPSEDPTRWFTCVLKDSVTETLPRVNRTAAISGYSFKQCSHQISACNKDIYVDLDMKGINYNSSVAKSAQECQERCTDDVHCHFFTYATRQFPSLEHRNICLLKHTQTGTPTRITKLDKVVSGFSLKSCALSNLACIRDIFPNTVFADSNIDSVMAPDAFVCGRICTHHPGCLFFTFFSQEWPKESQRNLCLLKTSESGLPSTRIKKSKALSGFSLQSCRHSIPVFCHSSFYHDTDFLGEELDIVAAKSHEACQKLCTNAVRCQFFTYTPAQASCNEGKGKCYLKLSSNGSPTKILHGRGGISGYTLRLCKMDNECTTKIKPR
Sequence of Coagulation factor XI (P03951 388-625 limits assumed): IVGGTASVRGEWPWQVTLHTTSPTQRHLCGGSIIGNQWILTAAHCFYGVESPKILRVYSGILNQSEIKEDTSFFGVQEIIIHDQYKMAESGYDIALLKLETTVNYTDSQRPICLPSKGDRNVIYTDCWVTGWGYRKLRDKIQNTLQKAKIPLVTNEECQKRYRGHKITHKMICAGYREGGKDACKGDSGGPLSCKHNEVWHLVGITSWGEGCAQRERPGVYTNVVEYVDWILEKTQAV

[8] = Volume of distribution at steady state in dog at 0.5 mg/kg, iv; assay type: ADME, organism-based, Canis lupus familiaris; set-up: dose 0.5 mg/kg, route intravenous; conditions: in vivo, read-out: Vdss; how it was run: as §2
[9] = molecular target: Urokinase-type plasminogen activator (Homo sapiens, UniProt P00749); assay: Inhibition of human urokinase
Plasma kallikrein = Plasma kallikrein (Homo sapiens, UniProt P03952); assay: Inhibition of human plasma kallikrein; assay type: cell-free
Sequence of Plasma kallikrein (P03952 20-390 limits assumed): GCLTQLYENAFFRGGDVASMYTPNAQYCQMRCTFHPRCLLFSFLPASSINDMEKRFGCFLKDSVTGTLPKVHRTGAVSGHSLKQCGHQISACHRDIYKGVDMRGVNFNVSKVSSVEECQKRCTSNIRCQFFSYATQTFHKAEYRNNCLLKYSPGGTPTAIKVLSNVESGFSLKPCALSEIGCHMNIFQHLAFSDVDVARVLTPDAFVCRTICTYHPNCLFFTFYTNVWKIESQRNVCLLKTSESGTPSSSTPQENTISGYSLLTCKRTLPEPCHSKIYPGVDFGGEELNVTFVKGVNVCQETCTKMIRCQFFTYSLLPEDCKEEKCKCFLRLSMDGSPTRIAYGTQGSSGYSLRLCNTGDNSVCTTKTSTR
Sequence of Plasma kallikrein (P03952 391-638 limits assumed): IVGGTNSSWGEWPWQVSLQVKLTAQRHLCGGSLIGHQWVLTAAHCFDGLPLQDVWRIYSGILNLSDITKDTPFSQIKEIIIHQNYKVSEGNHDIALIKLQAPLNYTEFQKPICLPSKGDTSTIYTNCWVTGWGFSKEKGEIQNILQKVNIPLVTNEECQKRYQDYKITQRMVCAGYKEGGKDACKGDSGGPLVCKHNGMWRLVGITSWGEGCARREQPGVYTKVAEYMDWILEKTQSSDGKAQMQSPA

[10] = molecular target: Vitamin K-dependent protein C (Homo sapiens, UniProt P04070); assay: Inhibition of human activated protein C
Sequence of Vitamin K-dependent protein C (P04070 43-197 limits assumed): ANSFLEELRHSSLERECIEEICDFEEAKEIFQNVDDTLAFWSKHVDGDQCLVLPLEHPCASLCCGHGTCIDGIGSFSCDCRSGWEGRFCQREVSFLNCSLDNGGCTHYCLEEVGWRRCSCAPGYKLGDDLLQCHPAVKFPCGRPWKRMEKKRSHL
Sequence of Vitamin K-dependent protein C (P04070 212-461 limits assumed): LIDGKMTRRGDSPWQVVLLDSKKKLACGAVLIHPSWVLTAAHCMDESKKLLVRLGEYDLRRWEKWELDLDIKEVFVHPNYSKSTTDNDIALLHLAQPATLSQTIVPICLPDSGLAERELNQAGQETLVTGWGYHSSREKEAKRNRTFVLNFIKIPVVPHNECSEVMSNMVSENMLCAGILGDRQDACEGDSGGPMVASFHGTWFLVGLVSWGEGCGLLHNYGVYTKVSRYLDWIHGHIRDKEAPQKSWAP

[11] = Bioavailability in dog at 0.2 mg/kg, po; assay type: ADME, organism-based, Canis lupus familiaris; conditions: in vivo; how it was run: as §2
[12] = Clearance in dog at 0.5 mg/kg, iv; assay type: ADME, organism-based, Canis lupus familiaris; set-up: dose 0.5 mg/kg, route intravenous; conditions: in vivo; how it was run: as §2
Liver microsomes = assay: Metabolic stability in human liver microsomes assessed as microsomal intrinsic clearance rate; assay type: ADME, Microsome
How it was run: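 Human liver microsomes, 10-min incubation. Metabolic stability given as % compound remaining. Microsomal intrinsic clearance rate (nmol/min/mg) is based on the % remaining after 10 min.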

Plasminogen = Plasminogen (Homo sapiens, UniProt P00747); assay: Inhibition of human Plasmin
Sequence of Plasminogen (P00747 97-580 limits assumed): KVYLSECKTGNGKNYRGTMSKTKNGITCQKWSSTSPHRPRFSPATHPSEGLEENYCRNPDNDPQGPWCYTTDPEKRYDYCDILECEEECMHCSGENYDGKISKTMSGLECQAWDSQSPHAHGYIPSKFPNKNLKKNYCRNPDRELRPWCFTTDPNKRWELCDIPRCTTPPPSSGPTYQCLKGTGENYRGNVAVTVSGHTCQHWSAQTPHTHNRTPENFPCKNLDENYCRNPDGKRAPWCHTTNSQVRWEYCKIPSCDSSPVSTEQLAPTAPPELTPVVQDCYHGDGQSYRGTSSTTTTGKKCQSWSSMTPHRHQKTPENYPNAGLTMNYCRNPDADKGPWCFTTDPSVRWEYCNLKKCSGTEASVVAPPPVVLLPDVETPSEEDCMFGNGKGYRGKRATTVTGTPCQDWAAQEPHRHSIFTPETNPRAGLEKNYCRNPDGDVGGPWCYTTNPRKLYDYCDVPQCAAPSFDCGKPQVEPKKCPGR
Sequence of Plasminogen (P00747 581-810 limits assumed): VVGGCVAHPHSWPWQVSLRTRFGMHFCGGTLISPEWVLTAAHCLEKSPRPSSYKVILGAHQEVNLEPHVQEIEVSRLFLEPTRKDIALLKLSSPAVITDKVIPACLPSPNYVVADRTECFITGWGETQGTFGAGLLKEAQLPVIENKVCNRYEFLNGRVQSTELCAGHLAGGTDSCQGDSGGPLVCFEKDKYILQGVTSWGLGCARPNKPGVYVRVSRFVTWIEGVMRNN

[13] = Half life in dog at 0.2 mg/kg, po; assay type: ADME, organism-based, Canis lupus familiaris; set-up: dose 0.2 mg/kg, route oral; conditions: in vivo
Coagulation factor X [14] = molecular target: T1, Coagulation factor X; assay: Inhibition of human factor 10a in presence of tripeptide substrate at 25 degC
Coagulation factor X [15] = molecular target: T1, Coagulation factor X; assay: Inhibition of human factor 10a
[16] = Inhibition of human chymotrypsin

SMILES: CCOC(=O)N1C[C@H](NC(=O)c2ccc(-n3ccccc3=O)cc2)[C@H](NC(=O)c2ccc(Cl)s2)C1
- Ki (Trypsin): > 5 µM
- IC50 [1]: > 100 µM
- Papp [2]: 2.5 ×10⁻⁶ cm/s
- Ki (Prothrombin): 4.02 µM
- Ki (Coagulation factor X [3]): 0.0026 µM
- Ki (Coagulation factor VII): > 11 µM
- Ki (Coagulation factor X [4]): 0.03 µM
- Ki (Coagulation factor X [5]): 0.0075 µM
- Ki [6]: > 21 µM
- half-life [7]: 1.4 h
- Ki (Coagulation factor XI): 7.38 µM
- Vd [8]: 2.4 L/kg
- Ki [9]: > 14 µM
- Ki (Plasma kallikrein): > 6 µM
- Ki [10]: > 21 µM
- bioavailability [11]: 25%
- clearance [12]: 43.3 mL/min/kg
- CL (Liver microsomes): 0 nmol/mg/min
- Ki (Plasminogen): > 22 µM
- half-life [13]: 2.7 h
- Ki (Coagulation factor X [14]): 0.00073 µM
- Ki (Coagulation factor X [15]): 0.0005 µM
- Ki [16]: > 20 µM
